Assay results as given in article PMC8811894 (ACS Omega, 2022).
Read-outs that look alike come from different tables or passages of the source.

Tests used:
[1] = tested on: HCT-116 human colon epithelial colorectal carcinoma cells; assay: Click-iT-EdU Alexa Fluor 488 cell proliferation assay; format: cell-based; details: read-out: DNA synthesis inhibition, GI50
Procedure, shortened: (§1)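 Cells were seeded at 800/well in medium with 10% FBS under 5% CO2. HCT-116 grew in McCoy's 5a and T-47D in RPMI-1640 + insulin 0.2 Units/mL. Test compound came from DMSO stocks, with tubercidin as positive control. After 72 h, EdU was added for 2.5 h at 37 °C. Cells were fixed in 4% paraformaldehyde (30 min, RT) and stained with Hoechst 33342. Click-iT Alexa Fluor 488 reaction ran 1 h at RT in the dark. Plates were read by high-content imaging; value from sigmoidal fit.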

[2] = tested on: SK-OV-3 human ovary ascites epithelial adenocarcinoma cells; assay: MTT cell toxicity assay; format: cell-based; details: read-out: cancer cell growth inhibition, GI50
Procedure, shortened: (§2)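 Cells were seeded at 5 × 10^3/well in medium with 10% FBS and kept at 37 °C, 5% CO2. Media: DMEM for A549 and A375; EMEM for DU145; F-12K for PC-3; McCoy's 5a for HCT-116 and SK-OV-3; RPMI-1640 + insulin 0.2 Units/mL for T-47D. Test compound came from DMSO stocks, with tubercidin as positive control. MTT at 0.5 mg/mL final was added for 2–3 h at 37 °C, then absorbance read at 570 nm. Three repeats; GI50 from sigmoidal fit.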

[3] = tested on: T-47D human breast carcinoma cells; assay: MTT cell toxicity assay; format: cell-based; details: for GI50: 72 h, read-out: cancer cell growth inhibition, GI50; for times more potent than PrTPP: MTT test
Procedure, shortened: as §2

[4] = tested on: A375 human skin epithelial malignant melanoma cells; assay: MTT cell toxicity assay; format: cell-based; details: read-out: cancer cell growth inhibition, GI50
Procedure, shortened: as §2

[5] = tested on: HCT-116 human colon epithelial colorectal carcinoma cells; assay: MTT cell toxicity assay; format: cell-based; details: read-out: cancer cell growth inhibition, GI50
Procedure, shortened: as §2

[6] = tested on: T-47D human breast carcinoma cells; assay: Click-iT-EdU Alexa Fluor 488 cell proliferation assay; format: cell-based; details: for GI50: 72 h, read-out: DNA synthesis inhibition, GI50; for times more potent than PrTPP: Click-iT-EdU test
Procedure, shortened: as §1

[7] = tested on: DU145 human prostate epithelial carcinoma cells; assay: MTT cell toxicity assay; format: cell-based; details: read-out: cancer cell growth inhibition, GI50
Procedure, shortened: as §2

[8] = tested on: PC-3 human prostate epithelial adenocarcinoma grade IV cells; assay: MTT cell toxicity assay; format: cell-based; details: 72 h, read-out: cancer cell growth inhibition, GI50
Procedure, shortened: as §2

[9] = tested on: Caco-2 colon adenocarcinoma cells; details: read-out: IC50, growth suppression; 24 h treatment; ref [9]; cited from earlier work
[10] = tested on: A549 human lung epithelial carcinoma cells; assay: MTT cell toxicity assay; format: cell-based; details: read-out: cancer cell growth inhibition, GI50
Procedure, shortened: as §2

[11] = tested on: panel of 60 human cancer cell lines; assay: NCI60 screen, SRB assay, panel mean; format: cell-based; details: for NCI60 screen mean GI, %: single-dose inhibition of cell growth at 10 μM; for GI50: Homo sapiens, read-out: NCI60 screen mean GI50
Procedure, shortened: (§3)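 Tested on the 60-line human cancer panel by sulforhodamine B assay. The dye binds cell protein under mildly acidic conditions and is extracted with basic medium; bound dye is taken as a proxy for cell mass. A single-dose test at 10 μM gives % growth inhibition; a five-dose test gives GI50.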

[12] = tested on: MDA-MB-435; assay: NCI60 SRB screen; format: cell-based; details: Homo sapiens, MDA-MB-435, read-out: growth inhibition
Procedure, shortened: as §3

[13] = tested on: A498; assay: NCI60 SRB screen; format: cell-based; details: Homo sapiens, A498, read-out: growth inhibition
Procedure, shortened: as §3

[14] = tested on: MCF-7 human breast carcinoma cells; details: ref [30]; cited from earlier work
[15] = tested on: sea urchin embryos; assay: Phenotypic sea urchin embryo assay; format: in vivo, Paracentrotus lividus
[16] = tested on: panel of 60 human cancer cell lines; details: read-out: NCI60 screen mean GI50; SRB assay; ref NCI60 screen data, NSC 115712; cited from earlier work
[17] = tested on: MDA-MB-468; assay: NCI60 SRB screen; format: cell-based, human; details: NCI60 single dose, MDA-MB-468 breast cancer
Procedure, shortened: as §3

[18] = tested on: SK-MEL-5; assay: NCI60 SRB screen; format: cell-based, human; details: NCI60 single dose, SK-MEL-5 melanoma
Procedure, shortened: as §3

Molecule | GI50 ([1]; Homo sapiens, HCT-116, 72 h) [nM] | GI50 ([2]; Homo sapiens, SK-OV-3, 72 h) [nM] | GI50 ([3]; Homo sapiens, T47D) [nM] | GI50 ([4]; Homo sapiens, A-375, 72 h) [nM] | GI50 ([5]; Homo sapiens, HCT-116, 72 h) [nM] | GI50 ([6]; Homo sapiens, T47D) [nM] | GI50 ([7]; Homo sapiens, DU-145, 72 h) [nM] | GI50 ([8]; Homo sapiens) [nM] | GI50 ([10]; Homo sapiens, A549, 72 h) [nM] | NCI60 screen mean GI, % [11] [%] | other results
C=CCc1cc(OC)c2c(c1)OCO2 [1c, myristicin] | > 250000 | > 250000 | 113000 ± 12400 | > 250000 | > 250000 | > 250000 | > 250000 | > 250000 | > 250000 | – | IC50 [9]: 760000 nM
COc1cc(CCCO)c(OC)c2c1OCO2 [4a, 3-(4,7-Dimethoxy-1,3-benzodioxol-5-yl)propan-1-ol] | > 250000 | > 250000 | > 250000 | > 250000 | > 250000 | > 250000 | > 250000 | > 250000 | > 250000 | 0 | –
COc1cc(CCC[P+](c2ccccc2)(c2ccccc2)c2ccccc2)c(OC)c(OC)c1OC.[I-] [7d, [3-(2,3,4,5-Tetramethoxyphenyl)propyl](triphenyl)phosphonium Iodide] | 681 ± 90 | 21600 ± 1530 | 500 ± 70 | 2350 ± 240 | 218 ± 24 | 613 ± 25 | 8130 ± 150 | 3880 ± 550 | 17900 ± 360 | 32.9 | times more potent than PrTPP ([3]; T-47D): 4.8 times; inhibition at 10 µM [12]: ~100%; inhibition at 10 µM [13]: ~100%; times more potent than PrTPP ([6]; T-47D): 5.6 times
CCCCCCCCCCCC[P+](c1ccccc1)(c1ccccc1)c1ccccc1 [dodecyl-TPP] | – | – | – | – | – | – | – | – | – | – | concentration exhibiting cytotoxicity [14]: 250 nM
COc1c(CCC[P+](c2ccccc2)(c2ccccc2)c2ccccc2)cc2c(c1OC)OCO2.[I-] [7b, [3-(6,7-Dimethoxy-1,3-benzodioxol-5-yl)propyl](triphenyl)phosphonium Iodide] | 405 ± 36 | 6620 ± 130 | 107 ± 4 | 491 ± 19 | 229 ± 27 | 118 ± 7 | 3260 ± 360 | 555 ± 49 | 4640 ± 370 | – | times more potent than PrTPP ([3]; T-47D): 22.3 times; GI50 [11]: 1580 nM; times more potent than PrTPP ([6]; T-47D): 29.2 times
COc1cc(OCCCCCC[P+](c2ccccc2)(c2ccccc2)c2ccccc2)c(OC)c2c1OCO2.[Br-] [compound 11, {6-[(4,7-Dimethoxy-2H-1,3-benzodioxol-5-yl)oxy]hexyl}(triphenyl)phosphonium Bromide] | 2830 ± 370 | 24600 ± 2000 | 421 ± 13 | 1930 ± 77 | 1950 ± 210 | 606 ± 60 | 20800 ± 1300 | 258 ± 26 | 463 ± 42 | – | effect on sea urchin embryo development (in words) ([15]; in vivo): moderate antiproliferative effect on the sea urchin embryos
Nc1ncnc2c1ccn2[C@@H]1O[C@H](CO)[C@@H](O)[C@H]1O [tubercidin, Tubercidin, reference compound] | 30.7 ± 2 | 131 ± 2 | 13 ± 1 | 43 ± 4 | 80 ± 4 | 44 ± 6 | 256 ± 90 | 76 ± 1 | 44 ± 3 | – | GI50 [16]: 331 nM
COc1cc(CCCO)cc2c1OCO2 [4c, 3-(7-Methoxy-1,3-benzodioxol-5-yl)propan-1-ol] | > 250000 | > 250000 | > 250000 | > 250000 | > 250000 | > 250000 | > 250000 | > 250000 | > 250000 | 0 | –
[3-(7-Methoxy-1,3-benzodioxol-5-yl)propyl](trimethyl)phosphonium Iodide [7c] | – | – | – | – | – | – | – | – | – | 63.9 | GI50 ([1]; HCT-116, Click-iT-EdU, 72 h): 220 ± 30 nM; cleavage alteration, EC ([15]; effective threshold concentration, fertilized eggs exposed): >4 µM; GI50 ([2]; SK-OV-3, MTT assay, 72 h): 11000 ± 1400 nM; times more potent than PrTPP ([3]; T-47D): 239 times; GI50 ([3]; T-47D, MTT assay): 10 ± 0.5 nM; GI50 ([4]; A375, MTT assay, 72 h): 1080 ± 60 nM; GI50 ([5]; HCT-116, MTT assay, 72 h): 331 ± 39 nM; number of cancer cell lines with growth inhibited by more than 80% ([11]; NCI60 single dose 10 μM): 18; times more potent than PrTPP ([6]; T-47D): 138 times; GI50 ([6]; T-47D, Click-iT-EdU): 25 ± 2 nM; GI50 ([7]; DU145, MTT assay, 72 h): 5120 ± 660 nM; effect at 10 μM (in words) [17]: lethal effect; GI50 ([8]; PC-3, MTT assay): 410 ± 40 nM; GI50 ([10]; A549, MTT assay, 72 h): 12200 ± 610 nM; effect at 10 μM (in words) [18]: lethal effect
COc1cc(CCC[P+](c2ccccc2)(c2ccccc2)c2ccccc2)c(OC)c2c1OCO2.[I-] [7a, [3-(4,7-Dimethoxy-1,3-benzodioxol-5-yl)propyl](triphenyl)phosphonium Iodide] | 367 ± 50 | 2420 ± 430 | 89 ± 8 | 627 ± 85 | 263 ± 33 | 104 ± 7 | 2860 ± 400 | 552 ± 30 | 3000 ± 210 | – | times more potent than PrTPP ([3]; T-47D): 26.9 times; GI50 [11]: 1660 nM; times more potent than PrTPP ([6]; T-47D): 33.2 times
C=CCc1cc(OC)c2c(c1OC)OCO2 [1a, Apiol] | > 250000 | > 250000 | 70700 ± 9900 | > 250000 | > 250000 | > 250000 | > 250000 | > 250000 | > 250000 | – | –
COc1c(CCCO)cc2c(c1OC)OCO2 [4b, 3-(6,7-Dimethoxy-1,3-benzodioxol-5-yl)propan-1-ol] | > 250000 | > 250000 | > 250000 | > 250000 | > 250000 | > 250000 | > 250000 | > 250000 | > 250000 | 0 | –
COc1cc(COC(=O)CCCCC[P+](c2ccccc2)(c2ccccc2)c2ccccc2)c(OC)c2c1OCO2.[Br-] [compound 16, {6-[(4,7-Dimethoxy-2H-1,3-benzodioxol-5-yl)methoxy]-6-oxohexyl}(triphenyl)phosphonium Bromide] | – | 10200 ± 190 | 430 ± 880 | 3430 ± 80 | 1070 ± 20 | – | 14100 ± 370 | 4180 ± 130 | 18500 ± 670 | 49.2 | number of cancer cell lines with 80–100% growth inhibition ([11]; NCI60 single dose 10 μM): nine
COc1cc(CNC(=O)CCCCC[P+](c2ccccc2)(c2ccccc2)c2ccccc2)c(OC)c2c1OCO2.[Br-] [compound 17, (6-{[(4,7-Dimethoxy-2H-1,3-benzodioxol-5-yl)methyl]amino}-6-oxohexyl)(triphenyl)phosphonium Bromide] | – | 18900 ± 2860 | 256 ± 80 | 2780 ± 170 | 1050 ± 10 | – | 11300 ± 750 | 2150 ± 40 | 9960 ± 220 | 35.8 | number of cancer cell lines with 80–100% growth inhibition ([11]; NCI60 single dose 10 μM): three
COc1cc(CCCO)c(OC)c(OC)c1OC [4d, 3-(2,3,4,5-Tetramethoxyphenyl)propan-1-ol] | > 250000 | > 250000 | > 250000 | > 250000 | > 250000 | > 250000 | > 250000 | > 250000 | > 250000 | 0 | –
